Screening data (PubChem BioAssay)
IDH1 mut inh = IDH1 R132H (human) inhibition | 0.18% of 70,000 active | O75874 | inhibition, % at 10 µM | IDH1 R132H reductase, diaphorase/resazurin fluorescence, 60 min; in the data active means inhibition above about 34%; inconclusive means no clear call, values can overlap the other calls; inactive means below about 11%;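 further: 0% = DMSO and 100% = no enzyme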
Target sequence (O75874 whole entry R132H): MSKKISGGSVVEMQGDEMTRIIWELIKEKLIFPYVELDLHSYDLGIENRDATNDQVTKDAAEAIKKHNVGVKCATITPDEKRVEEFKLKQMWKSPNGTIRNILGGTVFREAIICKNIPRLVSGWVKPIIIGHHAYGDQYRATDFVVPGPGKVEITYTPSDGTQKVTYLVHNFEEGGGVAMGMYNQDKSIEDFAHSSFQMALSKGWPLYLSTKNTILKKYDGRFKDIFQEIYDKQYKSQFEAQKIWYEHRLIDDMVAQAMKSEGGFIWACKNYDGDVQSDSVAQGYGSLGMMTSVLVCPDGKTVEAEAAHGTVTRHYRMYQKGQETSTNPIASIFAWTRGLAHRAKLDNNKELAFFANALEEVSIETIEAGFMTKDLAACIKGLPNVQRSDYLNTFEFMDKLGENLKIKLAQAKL
KDM4C inh = blocks human GASC-1 (KDM4C) demethylase activity | inhibition, % at 12.5 µM | Q9H3R0 | 0.15% of 96,000 active | GST-KDM4C 2-372, H3K9me3 peptide, LANCE TR-FRET;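 active means mean replicate inhibition above about 25%, with at least 55% of replicates also reaching it, limit read from the data, passing the limit was not always enough; inconclusive means only one of those two conditions met; inactive means neither condition met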
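Material: N-terminal GST-fused human GASC-1 (KDM4C) fragment, residues 2-372. Input: 10 nM enzyme. Incubation: enzyme reaction 30 min, then detection 60 min, both room temperature. Doses: one test concentration per compound. Read-out basis: inhibition from TR-FRET ratio decrease. Detection: LANCE TR-FRET, excitation 340 nm, emissions 618 and 671 nm.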
T cruzi growth-1 = T. cruzi proliferation inhibition | T. cruzi beta-gal in NIH3T3, GalScreen luminescence, 90 h | inhibition, % at 8.34 µM | 5.9% of 77,000 active;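 active means mean inhibition above about 93%, with at least 55% of replicates each passing it, limit read from the data, passing the limit was not always enough; inconclusive means only one of those two conditions holds; inactive means neither condition holds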
T cruzi growth-2 = inhibitors of T. cruzi proliferation; AID 651739; shares compounds with T cruzi growth-1; T. cruzi beta-gal in NIH3T3, GalScreen luminescence, 90 h; inhibition, % at 8.35 µM; 72% of 5,600 active;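 active means mean replicate inhibition above about 95% and at least 55% of replicates individually reaching it, limit read from the data; inconclusive means only one of the two criteria is met; inactive means neither criterion is met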
T cruzi growth-3 = Trypanosoma cruzi proliferation inhibition | inhibition, % at 2.09 µM | 21% of 5,600 active | shares compounds with T cruzi growth-1 | AID 651740 | T. cruzi beta-gal in NIH3T3, GalScreen luminescence, 90 h;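 active means mean inhibition above about 95%, with at least 55% of replicates also reaching it, limit read from the data; inconclusive means meets just one of the two conditions; inactive means meets neither condition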;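 further: plate controls were neutral control median for no effect and positive control median for full effect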
3T3 cytotox = kills mouse NIH/3T3 fibroblasts | 14% of 5,600 active | NIH/3T3 viability, CellTiter-Glo ATP luminescence, 90 h | shares compounds with T cruzi growth-1 | cytotoxicity (signal decrease), % at 8.35 µM | AID 651742;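 active means mean signal decrease across replicates above about 35% based on untreated-well scatter, with enough replicates individually passing, limit read from the data; inconclusive means no rule stated though some were filed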;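 further: 0% = median of neutral control wells and 100% = median of positive control wells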
3T3 cytotox 2 = NIH/3T3 (mouse) viability loss. shares compounds with T cruzi growth-1. NIH/3T3 viability, CellTiter-Glo ATP luminescence, 90 h. inhibition, % at 24.9 µM. 56% of 5,600 active. AID 651744;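 active means mean loss of cell viability signal at or above a set limit, and enough replicates individually reaching it; inconclusive means meets only the mean limit or only the replicate share; inactive means meets neither condition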;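 further: 0% = median of neutral control wells and 100% = median of positive control wells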
An asterisk follows results filed as active; ? = inconclusive; · = no result shown. Only a selection was taken, and hits are over-represented in it overall.

SMILES | IDH1 mut inh | KDM4C inh | T cruzi growth-1 | T cruzi growth-2 | T cruzi growth-3 | 3T3 cytotox | 3T3 cytotox 2
Cc1ccc([N+](=O)[O-])cc1NC(=O)CN(c1ccc(I)cc1)S(C)(=O)=O | 0 | · | · | · | · | · | ·
COCC#Cc1ccc2c(c1)O[C@@H](CN(C)Cc1cncnc1)[C@H](C)CN([C@@H](C)CO)S2(=O)=O | 0 | 0 | 106* | 106* | 89 | 10 | 36*
C[C@@H]1CN([C@@H](C)CO)C(=O)c2cc(C3=CCCCC3)cnc2O[C@H]1CN(C)Cc1cccc(F)c1 | -1 | -3 | 115* | 105* | 26 | 14 | 105*
OCC1(CO)COC(COc2ccccc2)=N1 | 0 | · | · | · | · | · | ·
COc1ccc(NC(=O)CCSc2ccc([N+](=O)[O-])cc2)cc1 | 0 | · | · | · | · | · | ·
CN(C)C(=O)c1cccc(-c2ccc([C@H]3[C@@H](CO)N4CCCCN(Cc5cccnc5)C[C@@H]34)cc2)c1 | · | 0 | 101* | ? | 88 | -10 | -15
OC[C@@H]1[C@@H](c2ccc(C#CC3(O)CCCC3)cc2)[C@H]2CN(Cc3cccnc3)CCCCN12 | · | 0 | 119* | 80 | 36 | 13 | 23
O=C(Nc1ccc(S(=O)(=O)Nc2ncccn2)cc1)c1cccc(I)c1 | 0 | · | · | · | · | · | ·
C[C@H]1CN([C@@H](C)CO)S(=O)(=O)c2ccc(C3=CCCC3)cc2O[C@H]1CN(C)Cc1ccccc1 | 0 | 1 | 97* | 96* | 92 | ? | 107*
CC(C)(C)[S@](=O)N1Cc2cc(C(=O)NCc3ccccc3F)nc(-c3cccc(-c4ccncc4)c3)c2[C@@H]1CCO | 0 | -1 | 99* | 102* | 90 | 20 | 103*
C=CCN1C(=O)[C@]2(O[C@H](CCO)[C@@H]([Si](C)(C)c3ccc(OC)cc3)[C@@H]2C)c2cc(NC(=O)[C@H](C)O)ccc21 | 0 | · | · | · | · | · | ·
COc1ccc(NC(=O)N(C)C[C@@H]2Oc3cc(C#CCN(C)C)ccc3S(=O)(=O)N([C@H](C)CO)C[C@@H]2C)cc1 | -11 | 5 | 60 | · | · | · | ·
O=C(CSc1nc(Nc2ccccc2)nc(Nc2ccccc2)n1)N1CCN(c2ccccc2)CC1 | 0 | · | · | · | · | · | ·
C[C@@H](O)C#Cc1ccc([C@H]2[C@H](CO)N3CCCCN(C(=O)c4cccc(F)c4)C[C@@H]23)cc1 | · | -1 | 97* | 107* | 79 | 4 | 50*
COC(=O)c1ccc(Cl)c(NC(=O)CN(c2cccc(Cl)c2)S(C)(=O)=O)c1 | 3 | · | · | · | · | · | ·
O=C(CSc1nnc(-c2ccccc2F)n1-c1ccccc1)Nc1ccc2cn[nH]c2c1 | 0 | · | · | · | · | · | ·
C[C@@H]1CN([C@H](C)CO)C(=O)Cc2cc(NC(=O)CCN3CCOCC3)ccc2O[C@H]1CN(C)C(=O)Nc1ccc(F)cc1 | 2 | 0 | 99* | 61 | 25 | 7 | 7
COc1cccc(C(=O)Nc2ccc3c(c2)C(=O)N(C)C[C@H](OC)[C@H](C)CN(CCc2ccccc2)[C@@H](C)CO3)c1 | 0 | 2 | ? | · | · | · | ·
C[C@H](CO)N1C[C@H](C)[C@H](CN(C)Cc2cccc(C(=O)O)c2)Oc2cc(C3=CCCC3)ccc2S1(=O)=O | 0 | 1 | 35 | · | · | · | ·
